# Most compounds without a hit are left out; they make up all but 2.9% or so of the library.
# Cneo AK release: Cryptococcus neoformans lysis via adenylate kinase release; lysis activity, % at 15 µM; C. neoformans lysis, adenylate kinase release luminescence, 4 h; normalised: neutral wells 0, clomiphene wells 100; 360,000 tested, 0.2% active;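 active = mean lysis activity across replicates of at least 80%, whatever share of replicates individually reach that level; inactive = mean lysis activity below 80%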
#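 Material: C. neoformans cells | Amount: Yeast cell density of 5 × 10^6 cells/mL | Medium: Fresh YPD growth medium | Dosing: Single dose | Times: Static 4 h at 37 °C with compound, 1 h detection | Detection: AK luminescence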
# FGF22 binding: shifts melting point of recombinant human FGF22. Q9HCT0. recombinant FGF22 thermal shift, SYPRO orange fluorescence; percent of sucrose octasulfate shift, DMSO zero. activity (Tm shift, normalised), % at 9.99 µM. 340,000 tested, 1.5% active. AID 651658;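 active = mean Tm shift, scaled 0 neutral to 100 positive control, at about 1.3% or above, every replicate too, limit read from the data; inconclusive = no clear call, values can overlap the other calls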
# Target sequence (Q9HCT0 whole entry, looked up): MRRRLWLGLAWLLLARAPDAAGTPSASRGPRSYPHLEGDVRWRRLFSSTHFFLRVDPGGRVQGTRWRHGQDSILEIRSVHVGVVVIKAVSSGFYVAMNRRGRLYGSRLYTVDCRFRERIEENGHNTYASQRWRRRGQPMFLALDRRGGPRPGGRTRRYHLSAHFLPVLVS
# Ecoli rRNA inh: selective bacterial rRNA inhibition in E. coli; E. coli WT GFP vs humanized-ribosome RFP mutants, fluorescence, 24 h; hits give low values; DMSO median 0, no signal -100; GFP signal change (wild-type ribosome), % (test concentration not listed); 350,000 tested, 1.6% active; AID 720706;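 active = significant combined selectivity score with lowered wild-type GFP, culture density cut under 30%, mutant RFP and density less affected; inactive = any of these conditions unmet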
# Vif inh: inhibitors of HIV Vif | HEK293T cells, Vif self-association by quenched fluorescence, imaging, 24 h | inhibition, % at 7.49 µM | 340,000 tested, 0.35% active | AID 602346; in the data active = inhibition above about 50%, passing the limit was not always enough; inconclusive = no clear call, values can overlap the other calls; inactive = below about 31%
# PGC1a acetyl inh: lowers PGC1a acetylation signal in U2OS cells; AID 651687; inhibition, % at 15.6 µM; 350,000 tested, 0.17% active; AlphaScreen anti-acetyl-lysine; with virally co-expressed GCN5 acetyltransferase;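 active = every replicate shows inhibition of at least 40%; inconclusive = mean inhibition at least 40% but some replicate below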;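 note: 0% = neutral control wells and 100% = positive control wells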
# PglD inh: PglD (C. jejuni) enzyme inhibition | purified PglD enzyme, DTNB colorimetric CoA detection | inhibition, % at 12.5 µM | 360,000 tested, 0.098% active | AID 602405; in the data active = inhibition above about 16%, passing the limit was not always enough; inconclusive = no clear call, values can overlap the other calls
# AID977621: growth inhibition of wild-type GFP E. coli, dose response, H69 mutant RFP, cherry-pick; shares compounds with Ecoli rRNA inh; E. coli wild-type GFP strain growth, fluorescence, 24 h; activity change, negative = inhibition at 50 µM; 1,900 tested, under 10 active; AID 977621;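 active = Wild-type ribosome reporter drop at least double the humanized mutant ribosome reporter drop, growth loss under a set limit; inconclusive = no clear call, values can overlap the other calls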;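 note: wild-type GFP and H69 mutant RFP strains grown together 50/50 in each well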
# AID977628: E. coli growth inhibition, wild-type GFP versus h24 humanized RFP strain, dose response, h24 mutant RFP vs wild-type GFP, cherry-pick | 1,900 tested, under 10 active | E. coli WT GFP strain growth, fluorescence, 24 h | shares compounds with Ecoli rRNA inh | activity change, negative = inhibition at 50 µM;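 active = compound lowering the normal-ribosome reporter at least twice as much as the humanized-ribosome reporter, growth loss under a set limit; inconclusive = no clear call, values can overlap the other calls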;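 note: wild-type GFP and h24 humanized RFP strains co-cultured 1 to 1 per well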
# Active calls of the source: *; ? = inconclusive; . = no result shown.
SMILES,Cneo AK release,FGF22 binding,Ecoli rRNA inh,Vif inh,PGC1a acetyl inh,PglD inh,AID977621,AID977628
CC1(c2ccc3ccccc3c2)NC(=O)N(CC(=O)N2CCN(c3ccccc3O)CC2)C1=O (stereo not given),-2.5,-0.5,-19.6*,-6.9,-4.6,-3.4,-4.59,-6.53
S=c1nc(-c2cccc(Br)c2)[nH][nH]1,1.6,0.1,-20.2*,-1.1,-11.8,-1.2,-7.43,-8.15
O=C(COc1cccc2c1CCN(Cc1ccccc1F)C2=O)N1CCCCC1,.,42.6,-39.0*,5.3,.,.,.,?
O=c1[nH]c(C2CCCN(S(=O)(=O)c3ccccc3Cl)C2)nc2c1nnn2Cc1ccc2c(c1)OCCO2 (stereo not given),3.4,0.0,-17.6*,-5.6,-19.5,0.1,-8.77,.
CCn1c(SCC(=O)Nc2ccc(OC)cc2)nc2nc3c(cc2c1=O)CCCC3,6.6,-0.1,-27.9*,2.6,-41.2,-1.9,0.299,?
Cc1cccc(CN2C(=O)c3ccccc3Sc3ccc(C(=O)NCCN4CCOCC4)cc32)c1,.,0.0,-47.4*,-4.5,-7.6,.,-21.6,.
COc1ccccc1C(C(C(=O)c1ccccc1)N1CCOCC1)N1CCOCC1 (stereo not given),-1.0,-0.2,-14.4*,9.3,6.9,6.7,-7.06,?
O=C(Nc1ccc(F)cc1)N1CCCCN2[C@H](CO)[C@@H](c3ccc(C4=CCCCC4)cc3)[C@H]2C1,3.1,0.2,-59.5,.,2.7,-1.2,.,.
COc1ccc(CN(C)C[C@@H]2Oc3ccc(NC(=O)Cn4cnnn4)cc3CC(=O)N([C@H](C)CO)C[C@@H]2C)cc1,-1.0,0.1,3.7,.,-7.3,-2.7,.,.
COc1ccc(-c2nn(-c3ccccc3C)cc2CNCc2cccnc2)cc1F,-0.5,0.1,-17.8*,-3.0,4.9,-0.7,3.59,-12.4
COc1ccc(-n2c(CNC(=O)COc3ccc(Cl)cc3)n[nH]c2=S)cc1,-19.3,-0.2,4.5,17.8,12.0,-0.8,.,.
Cc1ccc2nc(N(CCCN(C)C)C(=O)c3ccc(S(=O)(=O)N4CCCCCC4)cc3)sc2c1,22.8,0.0,-60.0,2.5,-5.5,0.3,.,.
CC(C)NC(=O)Nc1ccc2c(c1)CC(=O)N([C@@H](C)CO)C[C@H](C)[C@H](CN(C)Cc1ccc(Oc3ccccc3)cc1)O2,-2.5,-0.3,-6.9,.,-6.9,-1.6,.,.
COC(=O)[C@H]1[C@H](CO)[C@H]2Cn3c(ccc(-c4ccc(F)cc4)c3=O)[C@H]2N1C(=O)C1CCC1,0.0,-0.1,-3.8,.,.,0.1,.,.
COc1ccc(NC(=O)CC2C(=O)N(c3ccc(Cl)cc3)C(=S)N2CCc2ccccn2)cc1 (stereo not given),6.6,0.0,-13.6,0.7,-7.6,-0.6,.,.
COc1ccc2c3c(n(C)c2c1)[C@@H](CO)N(C(=O)C1CC1)CC31CN(C(=O)CN(C)C)C1,.,-0.1,3.1,.,.,.,.,.
N#C/C(=C/c1ccc(Br)s1)C(=O)NCCc1c[nH]c2ccccc12,.,1.2,.,-3.0,.,.,.,.
C[C@H]1CCCCO[C@H](CN(C)S(=O)(=O)c2cn(C)cn2)[C@@H](C)CN([C@@H](C)CO)C(=O)c2cc(NS(=O)(=O)c3ccc(Cl)cc3)ccc2O1,-0.7,0.7,-1.7,.,-8.1,0.1,.,.
Cc1cccc2cc(COC(=O)c3ccccc3)c(=O)[nH]c12,-4.8,.,.,8.2,-7.4,1.6,.,.
O=C(c1ccccn1)N1CC[C@H]2[C@H](CO)Nc3ccc(-c4ccc(F)cc4)cc3[C@H]21,59.5,0.8,-5.0,.,-1.7,-3.7,.,.
CCCN(C[C@@H]1N[C@@H](CO)[C@H]1c1ccc(-c2cccnc2)cc1)C(C)=O,2.7,-0.5,0.9,.,3.6,-1.2,.,.
O=C(C[C@@H]1CC[C@@H]2[C@H](COC[C@@H](O)CN2C(=O)Nc2ccc(C(F)(F)F)cc2)O1)NCCc1ccncc1,-0.4,0.2,-58.0,.,-4.8,0.6,.,.
CC(C)CN1C(=O)c2ccc(C(=O)Nc3ccncc3)cc2C1=O,-0.5,0.1,-24.9*,.,15.2,-2.2,.,-9.15
CCOC(=O)CN1C(=O)C(CC)Oc2ccc(Cl)cc21 (stereo not given),-3.9,-0.3,-30.2*,-5.1,-5.0,-4.0,-14,-15.7
CCOC(=O)COC(=O)c1ccc(O)cc1,-2.9,.,.,6.0,.,-9.2,.,.
SMILES,Cneo AK release,FGF22 binding,Ecoli rRNA inh,Vif inh,PGC1a acetyl inh,PglD inh,AID977621,AID977628
Cc1cccc(S(=O)(=O)Nc2ccc(-c3cn4ccccc4n3)cc2)c1,-1.6,0.1,-32.5*,7.6,-3.9,-6.2,?,.
Nc1ccccc1C#CC(=O)c1ccccc1,-0.6,-0.2,-22.9*,42.3,.,-0.9,.,?
CO[C@H]1CN(C)C(=O)c2ccc(NC(=O)c3ccc(F)cc3)cc2OC[C@H](C)N(C(=O)CN(C)C)C[C@H]1C,.,.,0.5,.,-25.6,.,.,.
COC(=O)c1sccc1NC(=O)CNC(=O)c1ccccc1,.,-0.3,-22.8*,1.0,1.2,.,-15.5,-13.7
O=[N+]([O-])c1ccc(NCCNCCOc2nonc2-c2ccccc2)c([N+](=O)[O-])c1,2.1,0.0,-21.0*,15.4,.,-0.3,5.63,-0.84
O=C(C[C@H]1CC[C@H]2[C@@H](COC[C@@H](O)CN2S(=O)(=O)c2ccc(Cl)cc2)O1)NCc1ccc(Cl)c(Cl)c1,1.5,0.1,-47.9,.,7.2,2.5,.,.
Cc1ccccc1-c1ccc([C@H]2[C@@H](CO)N3C(=O)CN(C(=O)c4cccnc4)C[C@H]23)cc1,.,.,-1.8,.,.,.,.,.
CCCCn1c(=O)[nH]c(=O)c2c1nc(-c1ccccc1F)n2Cc1ccccc1,.,-0.3,-25.9*,-2.9,6.1,.,-6.63,?
COc1ccc(OC2C(=O)N(Cc3ccc4c(c3)OCO4)C2c2sccc2C)cc1 (stereo not given),0.4,-0.1,-21.8*,.,-9.9,3.1,-12.9,.
Cc1ccccc1S(=O)(=O)c1cc2ccccc2nc1N,0.5,0.0,-30.1*,-10.4,-3.7,3.9,1.04,.
C=C(C)CSCc1nc2ccccc2[nH]1,-0.2,.,.,-1.5,-3.0,2.4,.,.
CCOC(=O)c1ccc(NC(=O)c2ccc(OC(C)C)c(OC)c2)cc1,.,0.4,-25.8*,-5.3,0.4,.,-3.62,-7.79
O=S(=O)(Cc1ccccc1)N1CCCCN2[C@@H](CO)[C@H](c3ccc(C#Cc4ccccc4)cc3)[C@@H]2C1,55.3,0.9,-47.2*,.,-8.2,-1.9,.,?
COc1ccc(NC(=O)CSc2nncs2)cc1S(N)(=O)=O,.,-0.1,1.2,-21.6,10.3,.,.,.
CCCN(CCC)c1ccc(CC(=O)NC(C)Cc2ccccc2)cc1 (stereo not given),.,0.6,.,4.5,.,.,.,.
CC(C)NC(=O)N[C@@H]1C=C[C@H](CC(=O)NCCN2CCCC2)O[C@@H]1CO,2.1,-0.3,-0.7,.,2.3,1.1,.,.
C[C@H](CO)N1C[C@H](C)[C@@H](CN(C)Cc2ccccn2)Oc2ncc(Br)cc2C1=O,-0.3,0.0,7.1,.,-0.3,4.0,.,.

# Bioassay records from PubChem BioAssay.
